Measured values gathered from unrelated publications.
pIC50: −log10 of the molar value.
Effect on: cell growth or viability

SMILES | cell line | test | conditions | pIC50
C[C@H](NC(=O)[C@H](Cc1c[nH]c2ccccc12)NC(=O)CNC(=O)[C@H](CCCNC(=N)N)NC(=O)[C@H](Cc1c[nH]c2ccccc12)NC(=O)[C@H](Cc1c[nH]c2ccccc12)NC(=O)[C@H](CO)NC(=O)[C@H](CO)NC(=O)[C@H](Cc1c[nH]c2ccccc12)NC(=O)CN)C(=O)N[C@@H](CCCCN)C(=O)N[C@@H](Cc1c[nH]c2ccccc12)C(=O)N[C@@H](C)C(=O)N[C@@H](CO)C(=O)N[C@@H](CCCCN)C(=O)NCC(=O)N[C@@H](Cc1c[nH]c2ccccc12)C(=O)NCC(=O)N[C@@H](CCCCN)C(N)=O | HEK293 | MTT | – | 4.47
CC[C@H](C)[C@H](NC(=O)CN)C(=O)NCC(=O)N[C@@H](C)C(=O)N[C@H](C(=O)N[C@@H](CC(C)C)C(=O)N[C@@H](CCCCN)C(=O)N[C@H](C(=O)N[C@@H](CC(C)C)C(=O)N[C@H](C(=O)N[C@H](C(=O)NCC(=O)N[C@@H](CC(C)C)C(=O)N1CCC[C@H]1C(=O)N[C@@H](C)C(=O)N[C@@H](CC(C)C)C(=O)N[C@H](C(=O)N[C@@H](CO)C(=O)N[C@@H](Cc1c[nH]c2ccccc12)C(=O)N[C@H](C(=O)N[C@@H](CCCCN)C(=O)N[C@@H](CCCNC(=N)N)C(=O)N[C@@H](CCCCN)C(=O)N[C@@H](CCCNC(=N)N)C(=O)N[C@@H](CCC(N)=O)C(=O)N[C@@H](CCC(N)=O)C(N)=O)[C@@H](C)CC)[C@@H](C)CC)[C@@H](C)O)[C@@H](C)O)C(C)C)C(C)C | HEK293 | MTT | 24 h | 5.33
N.N.[Cl][Pt][Cl] | KARPAS-422 | ATP luminescence | 72 h | 5.15
CC(C)C[C@H](NC(=O)[C@H](CO)NC(=O)[C@H](CO)NC(=O)CNC(=O)[C@@H]1CCCN1C(=O)[C@H](Cc1ccc(O)cc1)NC(=O)[C@H](CC(C)C)NC(=O)[C@H](CO)NC(=O)[C@H](CS)NC(=O)[C@H](CC(C)C)NC(=O)[C@@H](N)CC(C)C)C(=O)O | NCI-H1975 | MTT | 72 h | < 4.00
[C-]#[O+].[C-]#[O+].[C-]#[O+].[C-]#[O+].[C-]#[O+].[C-]#[O+].[C-]#[O+].[C-]#[O+].[C-]#[O+].[C-]#[O+].[Mn].[Mn] | HEK293 | MTT | 48 h | 5.26
Cc1ncsc1-c1ccc([C@H](C)NC(=O)[C@@H]2C[C@@H](O)CN2C(=O)[C@@H](c2cc(N3CCC(CN4CCC(OC5CC(Oc6cc(N7C8CCC7CN(c7cc(-c9ccccc9O)nnc7N)C8)ccn6)C5)CC4)CC3)no2)C(C)C)cc1 (some centres unmarked) | HCC515 | ATP luminescence | 7 days | 7.28
N.N.[Cl][Pt][Cl] | HEK293 | MTT | 48 h | 4.75
CC[C@H](C)[C@H](NC(=O)[C@H](CO)NC(=O)[C@H](CO)NC(=O)[C@H](Cc1ccccc1)NC(=O)CN)C(=O)N[C@@H](Cc1ccccc1)C(=O)N[C@@H](CCCCNC(=N)N)C(=O)NCC(=O)N[C@H](C(=O)N[C@@H](C)C(=O)N[C@@H](CCCCNC(=N)N)C(=O)N[C@@H](Cc1ccccc1)C(=O)N[C@@H](C)C(=O)N[C@@H](CO)C(=O)N[C@@H](CCCCNC(=N)N)C(=O)NCC(=O)N[C@@H](CC(C)C)C(=O)NCC(=O)N[C@@H](CCCCNC(=N)N)C(N)=O)C(C)C | HEK293 | MTT | – | < 4.00
